Screens deposited in PubChem BioAssay by several laboratories.
In the library only some 0.88% were active in any assay of this set; here they are far more common.
CXCR6 inh = blocks human CXCR6 beta-arrestin recruitment | O00574 | CHO-K1 PathHunter CXCR6 beta-arrestin, luminescence | inhibition, % at 20 µM | hit rate 0.36% among 360,000; in the data active = inhibition above about 34%, passing the limit was not always enough;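 note: antagonist mode with CXCL16 agonist at 10 nM final; 0% = 10 nM CXCL16 with DMSO and 100% = unstimulated wells without agonist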
PKA-R2B act = PKA-R2B complex activation. P22694+P31323. PKA-R2B holoenzyme dissociation, Cy5-IP20 fluorescence polarization; R2B truncated from residue 108, S112A mutant; 0% DMSO only, 100% 113 µM cGMP. activation, % at 11.4 µM. hit rate 0.079% among 340,000. AID 504700;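 active = activation above a cutoff set at the mean over all compounds plus 3 SD, cut at about 18% in these data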;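 note: higher means more holoenzyme dissociation and a rise in polarization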
APJ antagonist = blocks the human apelin receptor APJ | P35414 | CHO-K1 APJ beta-arrestin complementation, luminescence | inhibition, % at 20 µM | hit rate 0.32% among 330,000;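 active = inhibition above about 40% at 20 µM, limit read from the data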;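 note: cells challenged with 10 nM apelin-13 agonist together with compound; plate controls were apelin-13 plus DMSO wells for no effect and DMSO wells lacking apelin-13 for full effect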
APJ ag = agonists of human APJ apelin receptor; activation, % at 20 µM; hit rate 0.11% among 330,000; P35414; CHO-K1 APJ PathHunter beta-arrestin, luminescence; 0% DMSO wells, 100% apelin;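 active = activation more than six SD over the plate average, tested at 20 µM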;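 note: 0% = DMSO alone and 100% = apelin-13 at 10 nM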
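Material: CHO-K1 APJ beta-arrestin complementation cell line; Input: cell density 1000 per well; Incubation: compound stimulation 90 min at 25 °C, detection 60 min; Signal: luminescence from split beta-galactosidase complementation, Galacton Star/Emerald II substrate; Controls: DMSO-only wells as negative, 10 nM Apelin-13 as positive control.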
PKA-R1A activ = activates the PKA-R1A holoenzyme complex; P00514+P68181; PKA-R1A dissociation, Cy5-IP20 fluorescence polarization; scaled: DMSO 0%, 113 µM cGMP 100%; activation, % at 11.4 µM; hit rate 0.083% among 340,000;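 active = percent activation above the mean of all tested compounds plus 3 SD, cut at about 19% in these data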;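 note: higher means more PKAc released from R1A so a rise in polarization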
CCR6 antagonist = antagonists of human CCR6 receptor; CHO-K1 CCR6 PathHunter beta-arrestin, luminescence, CCL20-stimulated; inhibition, % at 20 µM; hit rate 0.49% among 340,000; AID 493098;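 active = compounds whose inhibition of the agonist-driven luminescence signal at 20 µM reaches about 50%, limit read from the data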;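 note: cells stimulated with CCL20 at 14 nM final; plate controls were DMSO with CCL20 for no effect and DMSO without agonist for full effect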
Target sequence (P51684 whole entry, looked up): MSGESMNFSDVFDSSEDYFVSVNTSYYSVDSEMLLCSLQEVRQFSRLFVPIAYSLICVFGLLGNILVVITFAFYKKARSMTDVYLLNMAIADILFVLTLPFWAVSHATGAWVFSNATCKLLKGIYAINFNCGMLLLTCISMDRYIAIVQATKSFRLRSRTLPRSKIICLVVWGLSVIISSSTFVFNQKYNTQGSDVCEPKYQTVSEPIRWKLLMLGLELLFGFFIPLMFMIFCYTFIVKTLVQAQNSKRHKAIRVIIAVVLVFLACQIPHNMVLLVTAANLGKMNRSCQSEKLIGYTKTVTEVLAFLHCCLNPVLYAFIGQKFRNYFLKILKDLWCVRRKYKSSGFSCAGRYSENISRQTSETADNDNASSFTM
APJ antag conf = confirmation of human APJ apelin receptor antagonists; inhibition, % at 20 µM; hit rate 66% among 950; AID 2766; APJ beta-arrestin recruitment, luminescence, antagonist mode; shares compounds with APJ antagonist; in the data active = inhibition above about 50%
Starred values were filed as active, the others as inactive; . = no result given.

SMILES	CXCR6 inh	PKA-R2B act	APJ antagonist	APJ ag	PKA-R1A activ	CCR6 antagonist	APJ antag conf
COc1cc(/C=C(\C#N)C(=O)c2c[nH]c3ccccc23)cc(OC)c1O	45.7*	1.6	40.4*	-5.1	-4.3	57.5*	79.2*
CCOc1cc(/C=C2/SC(=S)N(Cc3ccccc3)C2=O)ccc1O	42.9*	-2.6	45.9*	-8.0	-8.3	54.0*	87.5*
CN(CC(=O)Nc1c(Cl)cccc1Cl)C(=O)c1ccccc1SCC(=O)N1CCCC1	-0.6	-1.6	-0.2	0.8	0.2	4.5	.
CCOC(=O)c1cc(-c2cc(OC)c(OC)c(OC)c2)nc2c1c(=O)[nH]c(=O)n2Cc1ccccc1	27.5	-5.9	54.7*	-6.3	1.8	34.6	39.8
CC1(Br)C(Sc2ccccc2[N+](=O)[O-])=Nc2ccccc21 (stereo not given)	13.9	.	.	.	.	.	.
CC(C)(C)c1cc(Cl)c(O)c(NC(=S)NC(=O)c2cccnc2)c1	39.9*	4.7	66.6*	-9.2	-8.1	52.0*	78.2*
COc1ccc(C(=O)NC(=S)Nc2cccc(Cl)c2N2CCOCC2)cc1[N+](=O)[O-]	26.9	-2.4	81.2*	-10.1	8.9	33.2	55.4*
CSc1ncccc1C(=O)OCC(=O)NC1CCCC1	-3.6	-0.4	-4.8	-1.6	10.0	7.3	.
CSc1ccccc1C(=O)Nc1ccccc1C(=O)NC(C)C	3.5	5.1	11.3	-2.0	-5.7	7.2	.
Cc1ccc([N+](=O)[O-])cc1S(=O)(=O)Nc1ccc(-c2ccc(N3CCOCC3)nn2)cc1	-7.6	-7.3	0.3	5.7	-7.4	10.8	.
COc1ccc(CNc2cc(NCCCO)c([N+](=O)[O-])c3nonc23)cc1	-5.1	-3.0	4.1	-1.3	9.3	19.7	.
Oc1ccc(N=Nc2ccc3c(c2)OCCO3)c2cccnc12	35.8	-3.1	52.2*	-9.9	-6.6	50.9*	71.4*
COc1cc(/C=C2/SC(=S)N(C)C2=O)ccc1OC(=O)c1ccco1	28.5	0.2	46.2*	-4.8	11.9	49.0	48.4
CCOC(=O)[C@H]1[C@H]2COc3cc(OC)ccc3[C@@H]2N2C(=O)[C@@H](CO)NC(=O)[C@@]12C	.	.	50.8*	-8.5	.	.	88.2*
CCNC(=O)C1(C)CCN(C(=O)CCc2ccccc2)C1 (stereo not given)	0.3	.	.	.	.	.	.
Cc1ccc2nc3sc(C(=O)N4CCCc5ccccc54)c(N)c3cc2c1	-3.4	-0.6	75.9*	-13.3	-3.1	18.8	-8.2
Cc1ccc(OCC(=O)Nc2nc(C)c(Cl)cc2Cl)c([N+](=O)[O-])n1	-4.0	-9.8	1.5	0.5	3.3	-2.9	.
O=C1NC[C@H](CCCCN2C[C@H](Cc3ccccc3)N(CCc3ccc(O)cc3)C(=O)C2=O)N(CCc2ccccc2)C1=O	0.3	.	.	.	.	.	.
COc1ccc2c(c1)[C@H]1[C@H](CO2)[C@H](c2ccccc2)[C@]2(C)C(=O)N[C@@H](C)C(=O)N12	.	.	42.2*	-8.9	.	.	46.6
O=C(N/N=C/C(Br)=C\c1ccccc1)c1cccs1	-7.4	.	-6.6	2.9	.	10.6	.
O=c1c(Cl)c(O)ccn1C1OC(CO)C(O)C1O (stereo not given)	-2.2	-5.7	.	.	-6.0	-0.9	.
CCCCn1c(NC(=O)c2ccc(Br)o2)c(S(=O)(=O)c2ccccc2)c2nc3ccccc3nc21	9.7	-14.7	54.6*	-9.7	-15.4	12.0	-11.4
CCCCn1c(NC(=O)c2ccco2)c(S(=O)(=O)c2ccc(C)cc2)c2nc3ccccc3nc21	3.4	9.1	.	.	2.0	-4.2	.
CCC[N+](CC#Cc1ccccc1)(CCC)CC(=O)c1ccc(Cl)cc1	15.0	-8.0	59.8*	-10.6	-7.6	42.8	53.2*
CCCN(CCC)C(=S)NC(=O)c1ccc(-c2ccccc2)cc1	23.4	2.0	45.4*	-7.7	4.2	37.1	6.8
SMILES	CXCR6 inh	PKA-R2B act	APJ antagonist	APJ ag	PKA-R1A activ	CCR6 antagonist	APJ antag conf
N#CC(c1ccccc1O)N1N=C(c2ccccc2)CC1c1ccccc1 (stereo not given)	35.8	2.4	66.7*	-9.4	2.0	54.5*	32.2
[O-]/C(=C(\C(=S)Nc1ccccc1F)[n+]1ccccc1)c1ccc(OC(F)F)cc1	-1.6	-1.9	47.5*	-9.1	2.3	19.3	21.9
COc1ccc(C)cc1NC(=O)COC(=O)C1CC1	-1.6	3.9	40.9*	6.7	6.3	5.0	12.6
C/C(CC(=O)Nc1ccc2ccccc2c1)=N\NC(=O)c1cnccn1	3.6	2.6	-36.0	0.1	-0.5	6.0	.
COC[C@H]1CCCN1c1ccc2c(c1)O[C@@H](COCc1ccccc1)CN([C@H](C)c1ccccc1)S2(=O)=O	7.7	.	.	.	.	.	.
CCC[C@@H](CN1CCC[C@H]1CN1C(N)=NC[C@H]1CC(C)C)N1C[C@@H](Cc2ccccc2)N(CCc2ccc(Cl)c(Cl)c2)C1=N	5.8	1.8	41.6*	4.6	-14.5	17.5	56.6*
COc1cc(/C=C2/C(=O)N(c3ccc(Br)cc3)N=C2C)cc(OC)c1OC	7.1	-17.3	16.8	-1.7	-1.7	17.7	.
Nc1cc(=O)[nH]c(SCC(=O)Nc2ccc3c(c2)CCC3)n1	5.6	5.5	-3.4	-4.2	-8.0	2.5	.
N#Cc1c(N)n(CCCN2CCOCC2)c2nc3ccccc3nc12	-6.3	11.3	42.6*	-3.6	3.8	1.1	23.4
COc1cc(/C=C/C(=O)CC(=O)/C=C/c2ccc(O)c(OC)c2)ccc1O	37.2	3.8	61.9*	-9.5	2.6	66.0*	92.7*
Cc1[nH][nH]c(=O)c1/C=N/N1CCOCC1	-5.0	-1.8	2.8	-1.7	-1.8	15.8	.
O=C(Sc1cccc2cccnc12)c1ccccc1Br	34.8	-2.9	51.6*	-5.4	-4.7	.	85.3*
CC1=NN(C(=O)CSCc2ccccc2)C(O)(c2ccc(Cl)cc2)C1 (stereo not given)	1.2	6.8	10.3	-2.6	-3.9	20.2	.
O=[N+]([O-])c1ccc(NN=Cc2cccc(O)c2)nc1	3.9	-18.8	.	.	-10.2	34.4	.
Cc1cc(NC(=O)c2ccc(F)cc2F)n(-c2nc3ccccc3[nH]2)n1	-13.3	10.2	42.8*	-4.7	-1.3	-2.1	9.2
COc1cc(/C=C2/C(=O)NN(c3ccc(Cl)cc3)C2=O)cc(OC)c1O	33.8	-7.6	40.8*	-7.7	-8.4	42.0	46.4
CCOc1ccc(C(=O)NC(=S)N(Cc2ccccc2)Cc2ccccc2)cc1	32.7	-4.6	.	.	-15.7	27.5	.
CC(=O)N(/N=C1/C(=O)Nc2ccccc21)c1ccccc1	12.7	0.7	20.4	-2.9	2.2	20.0	.
